Experimental data as given in ChEMBL document CHEMBL1132259, “Non-peptide GPIIb/IIIa inhibitors. 20. Centrally constrained thienothiophene alpha-sulfonamides are potent, long acting in vivo inhibitors of platelet aggregation” (J Med Chem, 1999).

Legend:
[1] = biological target: T1, Integrin alpha-IIb/beta-3 (Homo sapiens, UniProt P05106+P08514); assay: In vitro inhibition of [125I]L-692884 binding to Fibrinogen receptor by silicate scintillation proximity assay(SPA); type: protein-complex assay
[2] = biological target: T1, Integrin alpha-IIb/beta-3; assay: Equilibrium dissociation constant was measured from displacement of L-762,745 from Fibrinogen receptor of human platelets by flow cytometry
Target sequence in this assay (P05106 27-788 limits assumed): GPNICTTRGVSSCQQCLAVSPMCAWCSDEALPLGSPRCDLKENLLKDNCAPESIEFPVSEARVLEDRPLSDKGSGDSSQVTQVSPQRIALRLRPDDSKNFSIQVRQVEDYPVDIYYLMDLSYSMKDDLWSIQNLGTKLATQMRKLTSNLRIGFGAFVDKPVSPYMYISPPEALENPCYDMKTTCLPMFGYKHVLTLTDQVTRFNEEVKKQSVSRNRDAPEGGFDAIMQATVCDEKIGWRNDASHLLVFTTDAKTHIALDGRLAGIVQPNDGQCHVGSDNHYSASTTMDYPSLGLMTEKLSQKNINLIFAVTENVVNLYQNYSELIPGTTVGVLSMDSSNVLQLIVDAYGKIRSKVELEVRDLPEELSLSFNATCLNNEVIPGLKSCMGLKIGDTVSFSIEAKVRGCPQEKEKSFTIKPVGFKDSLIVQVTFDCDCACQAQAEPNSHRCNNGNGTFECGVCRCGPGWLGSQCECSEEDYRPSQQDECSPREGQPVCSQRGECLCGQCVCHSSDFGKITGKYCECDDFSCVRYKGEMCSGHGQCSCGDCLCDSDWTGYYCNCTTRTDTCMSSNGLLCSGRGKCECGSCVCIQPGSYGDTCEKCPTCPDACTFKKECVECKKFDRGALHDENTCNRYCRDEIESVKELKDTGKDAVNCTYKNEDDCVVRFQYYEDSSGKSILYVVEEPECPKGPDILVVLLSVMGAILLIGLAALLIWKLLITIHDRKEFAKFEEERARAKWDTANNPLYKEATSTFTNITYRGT
Target sequence in this assay (P08514 32-887 limits assumed): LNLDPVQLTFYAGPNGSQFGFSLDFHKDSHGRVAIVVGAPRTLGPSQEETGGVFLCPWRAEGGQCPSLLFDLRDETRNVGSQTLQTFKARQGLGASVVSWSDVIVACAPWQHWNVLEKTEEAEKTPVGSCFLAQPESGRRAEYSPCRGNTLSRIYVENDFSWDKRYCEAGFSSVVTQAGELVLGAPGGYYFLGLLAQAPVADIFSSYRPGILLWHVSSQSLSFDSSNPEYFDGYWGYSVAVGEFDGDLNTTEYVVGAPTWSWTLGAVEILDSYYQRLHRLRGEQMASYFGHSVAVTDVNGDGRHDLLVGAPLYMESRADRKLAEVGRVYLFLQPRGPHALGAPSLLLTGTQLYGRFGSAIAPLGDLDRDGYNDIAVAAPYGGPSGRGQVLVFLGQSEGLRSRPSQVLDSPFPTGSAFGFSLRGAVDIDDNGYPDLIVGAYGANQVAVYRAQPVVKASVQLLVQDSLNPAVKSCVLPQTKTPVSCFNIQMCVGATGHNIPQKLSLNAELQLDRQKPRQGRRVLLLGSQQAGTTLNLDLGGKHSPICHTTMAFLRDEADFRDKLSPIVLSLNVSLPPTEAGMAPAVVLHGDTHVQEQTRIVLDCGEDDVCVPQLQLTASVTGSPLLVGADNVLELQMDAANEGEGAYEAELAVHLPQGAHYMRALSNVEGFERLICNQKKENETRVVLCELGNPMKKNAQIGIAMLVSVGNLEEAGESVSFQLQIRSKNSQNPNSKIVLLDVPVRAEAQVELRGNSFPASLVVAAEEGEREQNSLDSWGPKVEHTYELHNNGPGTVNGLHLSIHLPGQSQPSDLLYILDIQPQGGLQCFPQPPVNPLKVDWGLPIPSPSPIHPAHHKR
Target sequence in this assay (P08514 891-1039 limits assumed): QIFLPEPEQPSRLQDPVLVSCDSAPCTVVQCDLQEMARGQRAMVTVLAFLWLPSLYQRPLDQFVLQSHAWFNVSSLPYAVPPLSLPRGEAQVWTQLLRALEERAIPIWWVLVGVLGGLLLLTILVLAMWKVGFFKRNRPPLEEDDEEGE

[3] = biological target: T1, Integrin alpha-IIb/beta-3; assay: Displacement of L-762,745 from Fibrinogen Receptor of human platelets by flow cytometry
Procedure, shortened: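 Resting human gel-filtered platelets at 2 × 10⁶ cells/mL final, incubated 2 h at room temperature with fluorescein-labelled L-762,745 (110 nM final) and competitor at 0.05–1000 nM. Read by flow cytometry (FACScan).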
Target sequence in this assay (P05106 27-788 limits assumed): as the sequence (P05106 27-788 limits assumed) above
Target sequence in this assay (P08514 32-887 limits assumed): as the sequence (P08514 32-887 limits assumed) above
Target sequence in this assay (P08514 891-1039 limits assumed): as the sequence (P08514 891-1039 limits assumed) above

[4] = biological target: T1, Integrin alpha-IIb/beta-3; assay: Inhibition of [125I]L-692884 binding to purified GPIIb/IIIa by silicate scintillation proximity assay(SPA); type: protein-complex assay

Row | IC50 [1] | Kd [2] | Kd [3] | ED50 [4] | Structure (SMILES)
1 | 0.09 nM | 0.026 nM |  |  | O=C(NC[C@H](NS(=O)(=O)c1ccc(Cl)cc1)C(=O)O)c1cc2cc(CCC3CCNCC3)sc2s1
2 |  |  | 0.08 nM | 0.11 nM | O=C(NC[C@H](NS(=O)(=O)c1cccnc1)C(=O)O)c1cc2sc(CCC3CCNCC3)cc2s1
3 | 0.03 nM | 0.023 nM |  |  | O=C(NC[C@H](NS(=O)(=O)c1ccccc1)C(=O)O)c1cc2cc(CCC3CCNCC3)sc2s1
4 | 0.047 nM | 0.07 nM |  |  | O=C(NC[C@H](NS(=O)(=O)c1cccnc1)C(=O)O)c1cc2cc(CCC3CCNCC3)sc2s1
5 | 0.04 nM | 0.092 nM |  |  | O=C(NC[C@H](NS(=O)(=O)c1cccs1)C(=O)O)c1cc2sc(CCC3CCNCC3)cc2s1
6 |  | 28 nM |  | 0.47 nM | O=C(NCC(NS(=O)(=O)c1cccnc1)C(=O)O)c1cc2cc(CCC3CCNCC3)sc2s1 (single isomer, unassigned)
7 | 0.21 nM | 3 nM |  |  | CCCCS(=O)(=O)N[C@@H](CNC(=O)c1cc2sc(CCC3CCNCC3)cc2s1)C(=O)O
8 |  | 0.15 nM |  |  | O=C(NC[C@H](NS(=O)(=O)c1ccccc1)C(=O)O)c1cc2sc(CCC3CCNCC3)cc2s1

Further lines, the compound ahead of its results:

Row | Structure (SMILES) | IC50 [1] | Kd [2] | Kd [3] | ED50 [4]
9 | O=C(O)CCNC(=O)c1ccc2c(c1)C(=O)N(CCC1CCNCC1)C2 | 13 nM | 550 nM |  | 
10 | CCOCCS(=O)(=O)N[C@@H](CNC(=O)c1cc2cc(CCC3CCNCC3)sc2s1)C(=O)O |  |  | 1.2 nM | 0.13 nM
11 | O=C(NC[C@H](NS(=O)(=O)c1cccs1)C(=O)O)c1cc2cc(CCC3CCNCC3)sc2s1 | 0.04 nM | 0.15 nM |  | 
12 | O=C(NC[C@H](NS(=O)(=O)c1cccnc1)C(=O)O)c1cc2cc(CCCC3CCNCC3)sc2s1 | 0.07 nM | 17 nM |  | 
13 | CCOCCS(=O)(=O)N[C@@H](CNC(=O)c1cc2sc(CCC3CCNCC3)cc2s1)C(=O)O |  |  | 1.1 nM | 0.27 nM
14 | CS(=O)(=O)N[C@@H](CNC(=O)c1cc2cc(CCC3CCNCC3)sc2s1)C(=O)O |  |  | 52 nM | 1.2 nM
15 | O=C(NC[C@H](NS(=O)(=O)c1cccnc1)C(=O)O)c1ccc2c(c1)C(=O)N(CCC1CCNCC1)C2 |  | 2.2 nM |  | 
16 | CCCCS(=O)(=O)N[C@@H](CNC(=O)c1cc2cc(CCC3CCNCC3)sc2s1)C(=O)O |  |  | 5.6 nM | 0.12 nM
17 | O=C(NC[C@H](NS(=O)(=O)c1cccnc1)C(=O)O)c1cc2cc(C3CCNCC3)sc2s1 | 0.45 nM | 22 nM |  | 
